Source: PubChem BioAssay
PAFAH1B3 FP inh: inhibitors of human PAFAH1B3; Q15102; recombinant PAFAH1B3, FP-rhodamine probe, fluorescence polarization; inhibition, % at 3.39 µM; actives 0.28% (n = 340,000);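 active = inhibition above the screen-wide average of all tested compounds plus 3 SD, cut at about 25% in these data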
Target sequence (Q15102 whole entry, looked up): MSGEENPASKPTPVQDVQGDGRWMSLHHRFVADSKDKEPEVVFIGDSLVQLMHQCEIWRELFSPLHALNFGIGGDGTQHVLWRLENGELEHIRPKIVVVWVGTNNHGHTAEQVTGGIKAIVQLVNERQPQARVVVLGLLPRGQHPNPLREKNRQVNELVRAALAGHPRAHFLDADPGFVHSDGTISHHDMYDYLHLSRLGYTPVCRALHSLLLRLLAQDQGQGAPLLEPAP
ARFGAP1 inh: inhibits rat ARF GTPase activating protein 1; Arfgap1-stimulated ARF1 GTP hydrolysis, GDP FP detection; inhibition, % at 16.5 µM; actives 0.26% (n = 360,000); AID 651572;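 active = inhibition above a per-plate limit, mean inhibition of low control wells plus 3 SD, cut at about 25% in these data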
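Material: truncated rat Arfgap1 GAP domain; Incubation: compound-enzyme preincubation 20 min, reaction 120 min, detection 60 min, 25 °C; Read-out: percent inhibition of Arfgap1-stimulated GTP hydrolysis; Technique: FP, GDP Alexa 633 tracer displaced from anti-GDP antibody, 620/688 nm; Controls: No-Arfgap1 wells (100%) versus DMSO full-reaction wells (0%); Replication: single well per compound.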
pPAFAH FP inh: pPAFAH (human) enzyme inhibition; Q13093; recombinant pPAFAH, FP-rhodamine probe fluorescence polarization; inhibition, % at 3.39 µM; actives 1.5% (n = 330,000);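 active = inhibition above the mean inhibition across the screen plus 3 SD, cut at about 25% in these data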;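 also: inhibitors block binding of the rhodamine activity-based probe so polarization drops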
ASAP1 GAP inh: blocks human ASAP1-stimulated Arf1 GTP hydrolysis. Q9ULH1. GDP FP detection. inhibition, % at 16.5 µM. actives 0.19% (n = 360,000); in the data active = inhibition above about 25%
Target sequence (Q9ULH1 325-724 limits assumed): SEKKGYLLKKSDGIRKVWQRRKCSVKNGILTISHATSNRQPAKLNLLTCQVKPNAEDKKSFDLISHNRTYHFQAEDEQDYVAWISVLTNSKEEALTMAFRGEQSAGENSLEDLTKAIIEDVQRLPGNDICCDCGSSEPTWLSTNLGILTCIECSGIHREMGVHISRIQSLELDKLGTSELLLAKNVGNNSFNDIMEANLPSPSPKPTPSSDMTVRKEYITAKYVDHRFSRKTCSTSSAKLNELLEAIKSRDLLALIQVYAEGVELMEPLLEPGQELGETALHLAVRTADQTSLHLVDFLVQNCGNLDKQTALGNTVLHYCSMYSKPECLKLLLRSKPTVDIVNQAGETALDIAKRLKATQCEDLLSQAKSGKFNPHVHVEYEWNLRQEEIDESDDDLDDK
PAFAH1B2 FP inh: inhibitors of human PAFAH1B2; AID 492953; P68402; actives 1.2% (n = 340,000); inhibition, % at 3.39 µM; recombinant PAFAH1B2, FP-rhodamine activity probe, fluorescence polarization;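 active = inhibition above the mean of all tested compounds plus 3 SD, cut at about 24% in these data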
PAFAH2 FP inh: PAFAH2 (human) inhibition; Q99487; recombinant PAFAH2, FP-rhodamine activity probe, fluorescence polarization; inhibition, % at 3.39 µM; actives 0.99% (n = 340,000);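 active = inhibition above the mean over all tested compounds plus 3 SD, cut at about 30% in these data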;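 also: inhibitors block probe labeling of enzyme so polarization drops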
A number is an active result; - = inactive; . = no result shown. A selection: hits, their analogues and other compounds. The true share with any hit is near 2.7%.

SMILES	PAFAH1B3 FP inh	ARFGAP1 inh	pPAFAH FP inh	ASAP1 GAP inh	PAFAH1B2 FP inh	PAFAH2 FP inh
Cc1c2cc(O)c(=O)cc-2oc2cc(O)c(O)cc12	89	-	78	-	85	96
CC(=O)N(C)C[C@@H]1Oc2cc(Br)ccc2S(=O)(=O)N([C@H](C)CO)C[C@@H]1C	.	-	.	-	.	.
CCc1ccc(S(=O)(=O)Nc2cc3c(cc2N2CCOCC2)n(C)c(=O)c(=O)n3C)cc1	-	-	-	-	26	-
COc1ccc(C(=O)NC2=NCCS2)cc1S(=O)(=O)N1CCOCC1	.	-	.	-	.	.
CCN(CC)CCCNC(=O)c1cc2cc(Cl)ccc2nc1N	.	-	.	-	.	.
CC(=O)N1CCN(c2ccccc2NC(=O)COc2ccc(Br)cc2)CC1	-	-	-	-	-	-
CC(=O)N1CCCc2cc(S(=O)(=O)N3CCCC(C(=O)Nc4cccc(C)c4)C3)ccc21 (stereo not given)	-	-	33	-	-	-
Cc1[nH]nc2c1C(c1ccc(Br)cc1)N(Cc1ccccc1)C2=O (stereo not given)	.	-	.	-	.	.
COc1cc(OC)c(S(=O)(=O)Nc2ccc(C(=O)O)cc2)cc1S(=O)(=O)Nc1ccc(C(=O)O)cc1	-	-	-	-	-	-
Cc1cc(=O)[nH]c(N/N=C/c2cc(C)n(-c3ccccc3)c2C)n1	-	-	31	-	-	-
Cc1ccc(C)n1-c1cccc(C(=O)O)c1	.	.	63	.	.	.
NC(=O)CCC(NS(=O)(=O)c1ccc(Cl)cc1)C(=O)NCc1ccc(Cl)cc1 (stereo not given)	-	-	-	-	24	-
O=C(/C=C/c1ccc(S(=O)(=O)NCc2ccco2)cc1)NCc1cccc(Cl)c1	-	-	29	-	-	-
C=C[C@]1(C)C=C2CC[C@H]3[C@@](C)(CCC[C@@]3(C)C(=O)O)[C@@H]2CC1	-	.	-	.	48	-
CCC1(CC)NC(=O)N(CC(=O)Nc2sc3c(c2C(N)=O)CCC3)C1=O	-	-	28	-	-	-
COc1ccccc1N=c1oc2cc(O)ccc2cc1C(=O)NCC1CCCO1 (stereo not given)	-	-	26	-	-	-
CC1CN(C(=O)CCC(=O)NCc2ccccc2)c2ccccc2O1 (stereo not given)	-	-	-	-	-	-
COc1ccc(NC(=S)NNC(=O)c2nnn(-c3ccccc3)c2C)cc1	-	-	-	-	-	-
Cc1ccccc1OCCC(=O)Nc1ccc2c(C)cc(=O)oc2c1	-	-	-	-	-	-
Cc1oc(-c2ccc(-c3ccccc3)cc2)nc1CN1CCN(CC(=O)N(C)C)CC1	-	-	-	-	-	-
O=S(=O)(NCc1ccccc1)c1ccc(Cl)cc1	-	-	-	-	-	-
O=C(CCSc1ccc(Cl)cc1)NC1CCCC1	-	-	-	-	26	-
O=C(O)CC(NS(=O)(=O)c1ccc(Br)cc1)c1ccco1 (stereo not given)	-	-	-	-	28	-
CCCCC(=O)NC(c1ccc(N(C)C)cc1)c1ccc2cccnc2c1O (stereo not given)	-	-	26	-	-	-
Cc1cc(C)cc(NS(=O)(=O)c2cccs2)c1	-	-	-	-	-	-
SMILES	PAFAH1B3 FP inh	ARFGAP1 inh	pPAFAH FP inh	ASAP1 GAP inh	PAFAH1B2 FP inh	PAFAH2 FP inh
O=C(NN=C1CCCC1)c1cc(Br)ccc1O	-	-	30	-	-	-
COc1cccc(NC(=O)CN(C)C(=O)CCCc2c[nH]c3ccccc23)c1	-	-	-	-	-	-
COc1ccc(-n2c(SCC#N)nnc2-c2ccc(NS(=O)(=O)c3ccc(C)cc3)cc2)cc1	-	.	26	.	-	-
Cc1ccccc1C(=O)N[C@H](C(=O)N1CCC[C@H]1C(=O)NC1CCCC1)c1ccccc1	.	-	.	-	.	.
COc1ccc(CC(=O)c2c(O)cc(O)cc2O)cc1OC	-	-	25	-	-	-
Oc1c(Cl)cc(Cl)cc1C=Nc1cc(C(F)(F)F)ccc1N1CCc2ccccc2C1	-	-	28	-	-	-
CCN(CC)S(=O)(=O)c1ccc2c(c1)nc(SC(C)C(N)=O)n2-c1ccc(OC)cc1 (stereo not given)	-	-	26	-	-	-
COC(=O)C1=C(C)N(Cc2ccccc2C(F)(F)F)C(=NCc2ccc(OC)cc2)NC1c1ccccc1C(F)(F)F (stereo not given)	.	-	.	-	.	.
Cc1cccc(C)c1NC(=O)C(c1ccccc1)N1CCC(c2ccccc2)CC1 (stereo not given)	.	-	.	-	.	.
O=C(CCOc1ccccc1)N1CCN(c2ccc(O)cc2)CC1	-	-	31	-	-	-
O=C(O)CCn1cc(C2CC(c3ccccc3)=NN2c2ccccc2)c(-c2ccccc2)n1 (stereo not given)	-	-	27	-	-	-
COc1ccc(S(=O)(=O)Nc2cc3c4c(c2)CCC(=O)N4CCC3)cc1C	-	-	-	-	-	-
CCOc1ccc(NC(C)c2cc(Cl)ccc2O)cc1 (stereo not given)	-	-	-	-	-	-
Cc1ccnc(NCc2ccc(Br)cc2)c1	-	-	-	-	27	-
O=C1C2CCCN2C(=O)N1CCCN1CCN(c2ccc([N+](=O)[O-])cc2)CC1 (stereo not given)	-	-	29	-	-	-
Cc1ccc(NC(=O)OC(C)N2CCCCC2)cc1NC(=O)OC(C)N1CCCCC1 (stereo not given)	-	-	.	-	-	-
Oc1c(Br)cc(/C=N/n2c(-c3ccccc3)n[nH]c2=S)c(O)c1Br	28	.	.	.	-	45
Cc1ccc(Cc2c(-c3cccc(Br)c3)nc3c(C)cc(Br)cn23)cc1	.	-	.	-	.	.
CCCCNC(=O)C1CC(c2cccc(F)c2)=NO1 (stereo not given)	-	-	-	-	-	-
O=C(/C=C/c1ccccc1)OCCCCN=C1NS(=O)(=O)c2ccccc21	-	-	-	-	-	-
NC(=O)C1CCCN(C(=O)c2cccc(S(=O)(=O)N3CCCCCC3)c2)C1 (stereo not given)	-	-	-	-	-	-
CCCCCCn1c(=O)n2n(c1=O)[C@@H]1CN(S(=O)(=O)c3ccc(C)cc3)C[C@]1(O)[C@@H](OC(=O)Nc1c(C)noc1C)C2	.	-	.	-	.	.
O=C(CCNS(=O)(=O)c1ccc(Cl)cc1)OCC(=O)N1CCN(C(=O)c2ccco2)CC1	-	-	-	-	-	-
COc1ccc(C(C)=NNc2ccc([N+](=O)[O-])cc2S(=O)(=O)Nc2ccccc2C(=O)O)c(OC)c1	-	-	31	-	-	-
CN(C)S(=O)(=O)c1ccc(N2CCCC2)c(C(=O)NCC2CCCCC2)c1	-	-	28	-	-	-
Cc1c(Br)c(O)c(Br)c(O)c1/C=N/n1c(-c2ccccc2)n[nH]c1=S	35	.	-	.	-	-
COc1cc(/C=C/C(=O)OCC(=O)Nc2cccc(F)c2)ccc1O	-	-	28.5	-	-	92.9
Cc1cc(S(=O)(=O)Nc2ccc(C(=O)NCC3(N(C)C)CCCCC3)cc2)ccc1F	-	-	-	-	-	-
CC(C)(C)C1CCc2c(sc(NC(=O)C3CC=CCC3C(=O)O)c2C#N)C1 (stereo not given)	-	-	31	-	59	-
